Assay results collected from several papers.
Lines come from different studies, so protocols differ.
Target: Serine/threonine-protein kinase BRSK2 (BRSK2, Homo sapiens, UniProt Q8IWQ3)
Residues used in one study (Q8IWQ3 1-736): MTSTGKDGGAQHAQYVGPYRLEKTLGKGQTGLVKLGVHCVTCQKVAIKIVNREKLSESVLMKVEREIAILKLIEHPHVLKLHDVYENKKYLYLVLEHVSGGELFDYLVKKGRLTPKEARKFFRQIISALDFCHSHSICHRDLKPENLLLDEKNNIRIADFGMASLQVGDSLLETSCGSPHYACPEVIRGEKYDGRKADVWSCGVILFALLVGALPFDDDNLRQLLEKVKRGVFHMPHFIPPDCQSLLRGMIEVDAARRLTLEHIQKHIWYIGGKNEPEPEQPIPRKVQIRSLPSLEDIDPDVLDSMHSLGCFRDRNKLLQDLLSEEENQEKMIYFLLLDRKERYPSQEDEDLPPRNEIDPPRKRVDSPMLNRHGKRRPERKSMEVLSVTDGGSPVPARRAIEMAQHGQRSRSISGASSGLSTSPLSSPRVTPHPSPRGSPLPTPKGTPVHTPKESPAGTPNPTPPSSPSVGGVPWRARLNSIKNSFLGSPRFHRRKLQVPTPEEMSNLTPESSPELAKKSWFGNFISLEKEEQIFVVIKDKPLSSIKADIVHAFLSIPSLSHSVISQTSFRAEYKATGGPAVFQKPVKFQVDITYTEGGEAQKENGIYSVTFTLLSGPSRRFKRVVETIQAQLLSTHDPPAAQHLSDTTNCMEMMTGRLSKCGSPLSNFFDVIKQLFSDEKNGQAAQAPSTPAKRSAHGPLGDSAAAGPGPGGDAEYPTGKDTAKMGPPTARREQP

Compound	assay	setting	remaining binding
Nc1ncc2c(n1)-c1c([nH]c3ccc(C#CC4CC4)cc13)CCCC2	binding, competition with immobilised ligand	1 µM	93%
c1cncc(-c2cccc(Nc3nccc(NC4CCCCC4)n3)c2)c1	binding, competition with immobilised ligand	10 µM	99%
O=C(NS(=O)(=O)c1ccc(NCC2CCOCC2)c([N+](=O)[O-])c1)c1ccc(N2CCN(Cc3ccc(C(F)(F)F)cc3-c3ccc(Cl)cc3)CC2)cc1Oc1cnc2[nH]ccc2c1	cell-free assay, competition with immobilised ligand	1 µM	87%
O=C(c1ccc(Nc2ncc(Cl)c(-c3cc4ccccc4s3)n2)cc1)N1CCC(N2CCCC2)CC1	binding, competition with immobilised ligand	1 µM	53%
CN(CCCC(F)(F)F)c1nccc(-c2cnn3ncccc23)n1	binding	1 µM	100%
O=C(c1ccc(Nc2nccc(-c3cc4ccccc4s3)n2)cc1)N1CCC(N2CCCC2)CC1	binding, competition with immobilised ligand	1 µM	91%
O=C(NCC1CCOCC1)c1n[nH]cc1NC(=O)c1c(F)cccc1F	binding, competition with immobilised ligand	1 µM	95%
O=C(NCCCN1CCOCC1)c1ccc(Nc2nccc(-c3cc4ccccc4s3)n2)cc1	binding, competition with immobilised ligand	1 µM	77%
O=C(Nc1cnc(Oc2ccc(F)cc2)nc1)N1CCc2ncccc2[C@@H]1c1ccc(F)cc1	cell-free assay, competition with immobilised ligand	1 µM	89%
N[C@@H]1CCN(c2nccc(-c3cnn4ncccc34)n2)C1	binding	1 µM	100%
FC(F)(F)Oc1cccc(-c2cnc3ccc(-c4ccncc4)nn23)c1	cell-free assay, competition with immobilised ligand	5 µM	80%
C[C@H](c1ccc(F)cc1)N(Cc1cccc(C(=O)O)c1)C(=O)c1cnc2ccccc2c1	cell-free assay, competition with immobilised ligand	1 µM	100%
C=CC(=O)N1CCC(C(=O)NCC(=O)N2CCN(c3nc(-c4cnc(N)nc4C(F)F)nc(N4CCOCC4)n3)CC2)CC1	binding, competition with immobilised ligand	1 µM	100%
CN(C)c1nccc(-c2cnc3ncccn23)n1	binding	1 µM	100%
COc1ccc2cc(OCC3(C(=O)O)CN(C(=O)c4ccc(F)cc4)C3)ccc2c1	cell-free assay, competition with immobilised ligand	1 µM	100%
CN(C)c1ncc(F)c(-c2cnn3ncccc23)n1	binding	1 µM	100%
COc1cnc(Nc2cccc(S(N)(=O)=O)c2)nc1N1CCN(c2ccccc2)CC1	binding, competition with immobilised ligand	1 µM	100%
C[C@@H]1CCN(c2nccc(-c3cnn4ncccc34)n2)C1	binding	1 µM	91%
NS(=O)(=O)c1cc(NC(=O)Cc2ccccc2)ccc1Oc1cccc(Cl)c1	cell-free assay, competition with immobilised ligand	1 µM	91%
CN(C)c1nccc(-c2cnn3ncccc23)n1	binding	1 µM	84%
C[C@H](c1ccnc(Nc2nc3ccc(-c4cc(N(C)C)ncn4)cc3[nH]2)c1)N1CCN(C(=O)CC(F)(F)F)CC1	cell-free assay, competition with immobilised ligand	0.1 µM	100%
